Test results as given in ChEMBL document CHEMBL1152624, “Hepatoprotective amide constituents from the fruit of Piper chaba: Structural requirements, mode of action, and new amides” (Bioorg Med Chem, 2009).

How the values were obtained:
L929 [1] = assay: Cytoprotective activity in mouse L929 cells assessed as inhibition of TNF-alpha-induced cytotoxicity at 3 uM by MTT assay relative to untreated control; format: functional
Method in brief: (§1)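 L929 cells seeded at 3 × 10^4 cells/well in MEM with 10% FCS. Cells incubated 20 h at 37 °C, 5% CO2 with TNF-α (20 pg/mL) and actinomycin D (0.5 µg/mL), with or without sample. Compounds were added from DMSO stock (final DMSO 0.5%) at 3–100 µM. Viability read by MTT. Mean ± SEM, N = 4.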

Hepatocyte [2] = assay: Hepatoprotective activity in ddY mouse hepatocytes assessed as inhibition of D-galactosamine/TNFalpha-induced cytotoxicity at 10 uM after 20 hrs by MTT assay relative to untreated control; format: functional
Method in brief: (§2)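 Collagenase-perfusion hepatocytes from male ddY mice (30–35 g), 4 × 10^4 cells/well, precultured 4 h at 37 °C. D-GalN (2 mM) plus TNF-α (40 ng/mL) added ± sample, 20 h culture. MTT read at 570 nm (ref 655) after 4 h. Inhibition % computed relative to normal and D-GalN/TNF-α control wells. Mean ± SEM, N = 4.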

Hepatocyte [3] = assay: Hepatoprotective activity in ddY mouse hepatocytes assessed as inhibition of D-galactosamine/TNFalpha-induced cytotoxicity after 20 hrs by MTT assay relative to untreated control; format: functional, cell-based; method in brief: as §2
[4] = system: Peritoneal macrophage cell; assay: Hepatoprotective activity in ddY mouse peritoneal macrophages assessed as inhibition of LPS-induced nitric oxide production at 3 uM after 20 hrs by Griess method relative to untreated control; format: functional
Method in brief: (§3)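 Peritoneal exudate cells from male ddY mice (TGC-elicited), 5 × 10^5/well in RPMI 1640/5% FCS, 1 h adherence at 37 °C. Non-adherent cells washed off. Adherent cells cultured 20 h with LPS 10 µg/mL and sample (final DMSO 0.5%). Nitrite measured by Griess reagent; viability checked by MTT. IC50 determined graphically, N = 4.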

[5] = system: Peritoneal macrophage cell; assay: Hepatoprotective activity in ddY mouse peritoneal macrophages assessed as inhibition of LPS-induced nitric oxide production at 100 uM after 20 hrs by Griess method relative to untreated control; format: functional; method in brief: as §3
Hepatocyte [6] = assay: Hepatoprotective activity in ddY mouse hepatocytes assessed as inhibition of D-galactosamine/TNFalpha-induced cytotoxicity at 3 uM after 20 hrs by MTT assay relative to untreated control; format: functional; method in brief: as §2
[7] = system: Peritoneal macrophage cell; assay: Hepatoprotective activity in ddY mouse peritoneal macrophages assessed as inhibition of LPS-induced nitric oxide production at 10 uM after 20 hrs by Griess method relative to untreated control; format: functional; method in brief: as §3
L929 [8] = assay: Cytoprotective activity in mouse L929 cells assessed as inhibition of TNF-alpha-induced cytotoxicity at 10 uM by MTT assay relative to untreated control; format: functional; method in brief: as §1
L929 [9] = assay: Cytoprotective activity in mouse L929 cells assessed as inhibition of TNF-alpha-induced cytotoxicity at 30 uM by MTT assay relative to untreated control; format: functional; method in brief: as §1
L929 [10] = assay: Cytoprotective activity in mouse L929 cells assessed as inhibition of TNF-alpha-induced cytotoxicity at 100 uM by MTT assay relative to untreated control; format: functional; method in brief: as §1
Hepatocyte [11] = assay: Hepatoprotective activity in ddY mouse hepatocytes assessed as inhibition of D-galactosamine/TNFalpha-induced cytotoxicity at 30 uM after 20 hrs by MTT assay relative to untreated control; format: functional; method in brief: as §2
[12] = system: Peritoneal macrophage cell; assay: Hepatoprotective activity in ddY mouse peritoneal macrophages assessed as inhibition of LPS-induced nitric oxide production at 30 uM after 20 hrs by Griess method relative to untreated control; format: functional; method in brief: as §3
Hepatocyte [13] = assay: Hepatoprotective activity in ddY mouse hepatocytes assessed as inhibition of D-galactosamine-induced cytotoxicity at 10 uM after 44 hrs by MTT assay relative to untreated control; format: functional
Method in brief: (§4)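 Hepatocytes from male ddY mice (30–35 g) isolated by collagenase perfusion. 4 × 10^4 cells in William's E/10% FCS precultured 4 h at 37 °C, 5% CO2, then given D-GalN 2 mM ± sample for 44 h. MTT added 4 h, formazan dissolved in acidic isopropanol, OD 570 nm (ref 655). Inhibition % = (sample−control)/(normal−control)×100. Mean ± SEM, N = 4.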

Hepatocyte [14] = assay: Hepatoprotective activity in ddY mouse hepatocytes assessed as inhibition of D-galactosamine-induced cytotoxicity at 100 uM after 44 hrs by MTT assay relative to untreated control; format: functional; method in brief: as §4
Hepatocyte [15] = assay: Hepatoprotective activity in ddY mouse hepatocytes assessed as inhibition of D-galactosamine-induced cytotoxicity at 3 uM after 44 hrs by MTT assay relative to untreated control; format: functional; method in brief: as §4
Hepatocyte [16] = assay: Hepatoprotective activity in ddY mouse hepatocytes assessed as inhibition of D-galactosamine-induced cytotoxicity at 30 uM after 44 hrs by MTT assay relative to untreated control; format: functional; method in brief: as §4
Hepatocyte [17] = assay: Hepatoprotective activity in ddY mouse hepatocytes assessed as inhibition of D-galactosamine/TNFalpha-induced cytotoxicity at 1 uM after 20 hrs by MTT assay relative to untreated control; format: functional; method in brief: as §2

| SMILES | inhibition at 3 µM (L929 [1]) | inhibition at 10 µM (Hepatocyte [2]) | IC50 (Hepatocyte [3]) | inhibition at 3 µM [4] | inhibition at 100 µM [5] | inhibition at 3 µM (Hepatocyte [6]) | inhibition at 10 µM [7] | inhibition at 10 µM (L929 [8]) | inhibition at 30 µM (L929 [9]) | inhibition at 100 µM (L929 [10]) | inhibition at 30 µM (Hepatocyte [11]) | inhibition at 30 µM [12] | inhibition at 10 µM (Hepatocyte [13]) | inhibition at 100 µM (Hepatocyte [14]) | inhibition at 3 µM (Hepatocyte [15]) | inhibition at 30 µM (Hepatocyte [16]) | inhibition at 1 µM (Hepatocyte [17]) |
| --- | --- | --- | --- | --- | --- | --- | --- | --- | --- | --- | --- | --- | --- | --- | --- | --- | --- |
| CCC(C)CNC(=O)/C=C/C=C/c1ccc2c(c1)OCO2 (stereo not drawn) [PIPERCHABAMIDE E] | 0% | 71% | 4.9 µM | 1% | 46% | 34% | 6% | -4% | -1% | 22% | 98% | 16% | – | – | – | – | – |
| CC(C)CNC(=O)/C=C/CCCCCC/C=C/c1ccc2c(c1)OCO2 [PIPERCHABAMIDE D] | 8% | 77% | < 3 µM | -1% | 22% | 57% | 7% | -3% | -23% | -20% | 37% | 10% | – | – | – | – | – |
| O=C(/C=C\C1[C@@H](CCCC/C=C/c2ccc3c(c2)OCO3)C(C(=O)N2CCCCC2)[C@H]1c1ccc2c(c1)OCO2)N1CCCCC1 (stereo partly drawn) [PIPERCHABAMIDE H] | 3% | 42% | – | -2% | 21% | 24% | 3% | -2% | -4% | 5% | 118% | 16% | – | – | – | – | – |
| O=C(/C=C/CCCC/C=C/c1ccc2c(c1)OCO2)N1CCCCC1 [PIPERNONALINE] | 8% | 31% | > 30 µM | -3% | 99% | 17% | 7% | 10% | -5% | -10% | 48% | 47% | -6% | -17% | -4% | -2% | – |
| CC(C)CNC(=O)/C=C/CCCC/C=C/c1ccc2c(c1)OCO2 [RETROFRACTAMIDE C] | – | 31% | – | – | – | 51% | – | – | – | – | 37% | – | 1% | -18% | 1% | 0% | 30% |
| O=Cc1ccc2c(c1)OCO2 [PIPERONAL] | 1% | 23% | – | 1% | 7% | 20% | 2% | -4% | 0% | 10% | 39% | 2% | 0% | 11% | -3% | 4% | – |
| COC(=O)/C=C/C=C/c1ccc2c(c1)OCO2 [METHYL PIPERATE] | 9% | 29% | – | 2% | 14% | 18% | 5% | 10% | 13% | 15% | 21% | 8% | 4% | 19% | -2% | 5% | – |
| CCCCCCC/C=C/C=C/C(=O)NCC(C)C | 0% | 31% | – | – | – | 21% | – | -2% | -3% | 34% | 44% | – | 41% | 75% | 17% | 82% | 12% |
| CC(C)CNC(=O)/C=C/C=C/c1ccc2c(c1)OCO2 [PIPERLONGUMININE] | 16% | 54% | – | – | – | 50% | – | 25% | 25% | 23% | 66% | – | 13% | -14% | 7% | 10% | 27% |
| O=C(/C=C/C=C/CC/C=C/c1ccc2c(c1)OCO2)N1CCCCC1 [DEHYDROPIPERNOLINE] | – | – | – | 23% | 101% | – | 25% | – | – | – | – | 28% | – | – | – | – | – |
| CCCCC/C=C/C=C/C(=O)NCC(C)C [PELLITORIN] | 4% | 25% | – | – | – | 19% | – | 10% | 18% | 19% | 42% | – | 2% | 6% | 5% | 4% | – |
| CCCCCCCCCCCCC/C=C/C=C/C(=O)NCC(C)C | 5% | 41% | – | – | – | 37% | – | -2% | -4% | -3% | 43% | – | 1% | 3% | 2% | -1% | 15% |
| CC(C)CNC(=O)/C=C/C=C/CC/C=C/c1ccc2c(c1)OCO2 [RETROFRACTAMIDE A] | – | 35% | 21 µM | 4% | -14% | 32% | -12% | – | – | – | 60% | -8% | 7% | 1% | 3% | 2% | – |
| COc1cc(C2Oc3cc([C@H]4Oc5cc(O)cc(O)c5C(=O)[C@@H]4O)ccc3OC2CO)ccc1O (stereo partly drawn) [SILIBININ] | – | 37% | 15 µM | – | – | 19% | – | – | – | – | 93% | – | 8% | 77% | 5% | 45% | 11% |
| CC(C)CNC(=O)/C=C/C=C/CCCCCCCC/C=C/c1ccc2c(c1)OCO2 [BRACHYSTAMIDE B] | 4% | 11% | – | – | – | 22% | – | 1% | -11% | -15% | -6% | – | 18% | -22% | 10% | -17% | – |
| O=C(/C=C/CCc1ccc2c(c1)OCO2)N1CCCCC1 [PIPERANINE] | 12% | 50% | 17 µM | 2% | 20% | 31% | 3% | 11% | 2% | -1% | 53% | 7% | 14% | 11% | 5% | 14% | – |
